The list is not random: actives were taken first. Their share in the collection is about 1.7%.
SUMO1 PPI mod: modulators of human SUMO1-mediated protein-protein interactions | P63165 | SUMO1 binding to a labelled peptide, TR-FRET, 1 h | inhibition, % at 20 µM | hit rate 0.33% among 360,000 | AID 602429; in the data active = inhibition above about 37%
Target sequence (P63165 whole entry, looked up): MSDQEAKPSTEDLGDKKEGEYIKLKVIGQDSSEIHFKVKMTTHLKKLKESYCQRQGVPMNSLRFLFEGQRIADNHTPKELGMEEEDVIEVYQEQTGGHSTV
STEP inh: STEP (human) phosphatase inhibition. P54829. recombinant STEP, OMFP fluorogenic substrate, fluorescence. inhibition, % at 20 µM. hit rate 0.25% among 360,000. AID 588621;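 active = inhibition at 20 µM, scaled per plate between control wells, above about 37%, limit read from the data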;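 also: 0% = DMSO with enzyme and substrate and 100% = substrate only without enzyme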
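Material: STEP (striatal-enriched tyrosine phosphatase) enzyme, cell-free | Medium: 50 mM Bis-Tris pH 6.0 with 2.5 mM DTT and 0.005% Tween 20 | Read-out: Percent inhibition scaled to no-enzyme and uninhibited-enzyme controls, plate-pattern corrected | Signal: Fluorescence read at 480 nm ex / 540 nm em | Times: 20 min reaction, room temperature, in the dark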
DNMT1 block: inhibitors of human DNMT1 | P26358 | DNMT1 molecular beacon, Hinp1I cleavage, fluorescence | inhibition (reported as % activation of signal), % at 10 µM | hit rate 0.83% among 360,000; in the data active = inhibition above about 50%
LMPTP inh: blocks human LMPTP phosphatase; hit rate 0.22% among 360,000; inhibition, % at 20 µM; AID 651560; P24666; recombinant LMPTP-A, OMFP fluorogenic substrate, fluorescence intensity;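 active = compounds that cut the enzyme signal by at least half of the control window in the single-dose screen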;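 also: plate controls were DMSO wells with enzyme plus substrate for no effect and substrate without enzyme for full effect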
Target sequence (P24666 whole entry, looked up): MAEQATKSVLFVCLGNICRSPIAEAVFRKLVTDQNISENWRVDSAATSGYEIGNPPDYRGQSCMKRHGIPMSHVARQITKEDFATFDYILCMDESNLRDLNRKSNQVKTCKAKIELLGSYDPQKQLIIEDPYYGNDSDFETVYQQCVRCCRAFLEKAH
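Test system: LMPTP-A phosphatase enzyme; input: 0.625 nM LMPTP-A final; reagent: OMFP substrate, 400 µM final; compound dosing: 20 µM single dose, 3% DMSO; incubation: 50 min dark incubation at room temperature; measured by: endpoint fluorescence intensity from OMFP dephosphorylation; measure: % inhibition relative to no-enzyme and uninhibited control wells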
Scp1 inh: inhibitors of human Scp-1 phosphatase; Q9GZU7; Recombinant Scp1, phosphopeptide, malachite green phosphate absorbance; inhibition, % at 20 µM; hit rate 0.88% among 340,000;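 active = inhibition above about 50% at 20 µM, limit read from the data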;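 also: plate controls were DMSO wells with enzyme for no effect and wells lacking enzyme for full effect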
Target sequence (Q9GZU7 76-261 limits assumed): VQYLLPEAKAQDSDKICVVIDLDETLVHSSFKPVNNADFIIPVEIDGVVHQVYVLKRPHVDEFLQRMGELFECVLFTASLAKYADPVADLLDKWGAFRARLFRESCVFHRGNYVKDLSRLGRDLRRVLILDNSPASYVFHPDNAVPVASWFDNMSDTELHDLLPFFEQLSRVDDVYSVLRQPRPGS
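Material: truncated SCP-1 phosphatase (76-261aa) / Buffer or medium: 50 mM Tris acetate pH 5.5, 0.005% Tween-20, 10 mM MgCl2 / Compound dosing: one concentration, 20 µM, with 1.0% DMSO / Incubation: 45 min room-temperature reaction, 5 min colour, 30 min stabiliser / Detection: colorimetric free-phosphate detection, absorbance 630 nm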
* hit, by the source's call; i = inactive; . = no result given; + = active, no number; ! = a repeat was not active.

SMILES	SUMO1 PPI mod	STEP inh	DNMT1 block	LMPTP inh	Scp1 inh
C[n+]1ccccc1/C=C/c1ccccc1Cl	-7	-2	1	-3	98*
COC(=O)Oc1nsnc1N1CCOCC1	2	34	2	1	70*
CNc1nc(-c2ccccc2)[n+](-c2ccc(C)cc2)s1	0	-3	4	-1	83*
C=C(C)COC(=O)C1CC2OC2CC1C(=O)OCC(=C)C (centres undefined)	3	-1	1	0	-7
c1coc(-c2nc(-c3ccco3)c(-c3ccco3)nc2-c2ccco2)c1	83*	94*	117*	82*	93*
Cc1c(/C=N\NC(=O)c2cccc(F)c2)cnn1C	0	2	4	-2	-8
CCOC(=O)C1CCCN(S(=O)(=O)c2cc(Br)cc3c2N(C(=O)CC)CC3)C1 (centres undefined)	2	0	1	0	-4
CC1CC(C)C[N+](=C2C=C(N3CCCC3)CC(C)(C)C2)C1 (centres undefined)	2	0	5	0	96*
COc1cc(/C=C2/C(=O)NN(c3ccc(Cl)cc3)C2=O)cc(Br)c1O	75*	83*	48	65*	35
Cc1ccc(NC(=O)COC(=O)CCc2c(C)nc3ncnn3c2C)cc1C	-8	-4	2	-1	-10
O=C(C[C@H]1CC[C@H]2[C@@H](COC[C@@H](O)CN2Cc2cc(F)ccc2F)O1)NCc1ccc(Cl)cc1	2	.	.	-1	.
COc1cc(/C=C2\SC(N)=NC2=O)ccc1OCC(=O)Nc1ccc(C)cc1	6	-2	54*	0	6
Cc1nn(CCc2nn[nH]n2)c2nc(-c3ccc(C4CCCCC4)cc3)cc(C(F)(F)F)c12	40*	1	9	3	-7
Cc1ccc(N=Nc2c(N)[nH]n3c(=O)cc(-c4ccccc4)nc23)cc1	-9	21	-25	70*	36
O=C(O)c1ccc(N/N=C/c2ccc(OC(=O)c3cccc(Cl)c3)cc2)cc1	61*	1	7	10	40
COC1=CC(=O)c2c(ccc3ncnc(N)c23)C1=O	72*	7	103*	9	-8
COc1cc(-c2cccs2)cc(=O)c2c(C)oc(C)c12	13	2	71*	3	-4
O=C(NN1C(=O)/C(=C/C=C/c2ccco2)SC1=S)c1ccncc1	101*	55*	84*	45	72*
CN(CC(=O)Nc1ccccc1Cl)C(=O)COC(=O)c1cccs1	-1	-2	3	-1	7
CCOc1cccc(NC(=O)CSc2sc3c(O)cc(=O)[nH]c3c2C#N)c1	2	5	4	4	-1
Nc1c(N2CCCC2)cc(Cl)c2nonc12	37	4	78*	8	-6
O=C(CCO)c1ccc(O)cc1	14	2	16	5	69*
O=C(CCN1C(=O)/C(=C/c2ccccc2Cl)SC1=S)NC1C=CS(=O)(=O)C1 (centres undefined)	1	4	54*	8	-11
CCOc1cccc(CNc2ccc(O)cc2)c1OCc1ccc(Cl)cc1Cl	68*	10	-28	17	-5
O=C(NNC(=O)c1ccccc1[N+](=O)[O-])c1csc(N2CCOCC2)n1	-14	2	1	-1	-2
SMILES	SUMO1 PPI mod	STEP inh	DNMT1 block	LMPTP inh	Scp1 inh
C#CCN(C[C@H]1[C@H](OC(=O)NCc2ccccc2F)[C@H](OC(=O)NCc2ccccc2F)C[C@@H](C(=O)OC)[C@H]1C(=O)OC)S(=O)(=O)c1ccc(C)cc1	-1	4	-8	4	.
COc1ccc2c(c1)OC[C@H]1[C@H]2N2C(=O)CN(Cc3ccc(C)cc3)C(=O)[C@@]2(C)[C@H]1c1ccccc1	-9	-1	-5	3	-14
CCCCn1c(N)c(N(CC(C)C)C(=O)CSc2nnc(C)n2-c2ccc(OC)cc2)c(=O)[nH]c1=O	-1	0	-1	-1	-8
C[n+]1c2cc(N)ccc2cc2ccc(N)cc21	78*!	i	+	8	-1
COCC(O)Cn1ccnc1[N+](=O)[O-] (centres undefined)	-13	2	3	-1	.
COC(=O)C1(C(=O)OC)Cc2ccccc2N(S(=O)(=O)c2ccc(C)cc2)C1CC(C)=O (centres undefined)	1	.	.	-1	.
CC(=O)c1ccc(NC(=O)CN2CCN(c3ccccc3)CC2)cc1	6	1	-7	-2	-7
COc1ccc(-n2nc3c(c2NC(=O)CCCl)CSC3)cc1	-1	-1	-13	1	-12
O=C(COC(=O)CNC(=O)c1ccccc1)Nc1ccc(F)c([N+](=O)[O-])c1	-15	-1	-2	0	-2
CCc1nc2ccc(C(=O)N3CCN(S(=O)(=O)CC)CC3)cn2c1N(C)C(=O)c1cccc(OC)c1	0	-2	2	-2	.
C=CCc1cc(C)ccc1OCCOCCN1CCN(C)CC1	3	2	2	-8	0
O=C(O)c1cccc(-c2ccc(/C=c3/sc4nc5ccccc5n4c3=O)o2)c1	103*	94*	87*	49	96*
Cc1c(CC(=O)O)c(=O)oc2c(C)c(OCc3ccc(F)cc3F)ccc12	0	4	1	1	28
Cc1noc(C)c1NC(=O)N(C)C[C@H]1Oc2ccc(NS(=O)(=O)c3c(C)noc3C)cc2C(=O)N([C@H](C)CO)C[C@@H]1C	-3	1	1	-1	39
CC(=O)NC(c1ccccc1)c1nc(-c2ccc(C)c(C)c2)cs1 (centres undefined)	2	3	-1	1	.
O=S(=O)(Nc1nccs1)c1ccc(NCc2cc(Br)cc(Br)c2O)cc1	32	-1	-8	1	6
C/C(=N\NC(=O)c1cccc(F)c1)c1ccc(NC(=O)Cc2ccccc2)cc1	4	-1	2	-6	-5
Cc1cc2cc(CNC(=O)Nc3cccc(Cl)c3)ccc2n1C	-45	0	69*	4	-12
Cc1ccc(S(=O)(=O)N2CCN(C(=O)c3ccco3)CC2)cc1	-2	1	1	1	-5
Cc1c(=O)n(OCc2cccc(F)c2)c2ccccc2[n+]1[O-]	-31	18	0	0	-2
C=CCCC(=O)Nc1nc(C)c(-c2csc(Nc3cccc(OC)c3)n2)s1	78*	0	-44	-1	6
O=C(Nc1ccc(-c2nc3ccccc3[nH]2)cc1)c1ccc2c(c1)OCO2	42*	5	18	7	1
Cc1cc(SCC(=O)NC(=O)NCc2ccco2)nc2ccccc12	4	2	-1	2	0
Cc1cc(C)c(OCCCCCn2ccnc2)c(C)c1	1	0	0	-3	1
c1ccc(CN2CCC(Nc3nc(-c4ccccc4)nc4ccccc34)CC2)cc1	3	0	15	80*	-4

Source: PubChem BioAssay (Sanford-Burnham Center for Chemical Genomics)
